HTR5A inv ag – HTR5A inverse agonists in luminescence cell assay, primary screen, counter-screen for OPRM1-OPRD1 heterodimer inverse agonist project, full-deck HTS. AID 504634, 2011. HTR5A cell line, inverse agonism. 5-hydroxytryptamine receptor 5A (Homo sapiens), P47898. inhibition, % at 9.3 µM. actives 0.083% (n = 340,000); in the data active = inhibition mostly above about 23%, no sharp cut-off; inactive = mostly below about 18%;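 note: 0% = cells with DMSO and 100% = no-cell wells with DMSO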
MC4R antag cAMP – MC4R antagonists of cAMP signaling, primary screen, cell-based, TR-FRET, antagonist arm of biased-ligand search; Melanocortin receptor 4 (Homo sapiens), P32245; MC4R-expressing cells, MTII-stimulated cAMP, LANCE TR-FRET; inhibition, % at 6.5 µM; actives 0.48% (n = 360,000); AID 540295, 2011;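 active = inhibition above its plate's cutoff, the mean of tested wells on that plate plus 3 SD, cut at about 29% in these data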;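 note: 0% = Melanotan II alone and 100% = Melanotan II plus saturating MCL0020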
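Assay system: U2OS cells stably expressing human melanocortin 4 receptor (MC4R) / Dosing: 6.5 µM / Timing: compound 30 min, challenge 1 h, detection 1 h / Measured by: Eu-cAMP/anti-cAMP TR-FRET, emission 671 nm / Replicates: singlicate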
HTR5A ag ctr – HTR5A agonists in luminescence cell assay, primary screen, counter-screen for OPRM1-OPRD1 heterodimer agonist project, full-deck HTS. 5-hydroxytryptamine receptor 5A (Homo sapiens), P47898. cell-based. activation, % at 9.3 µM. actives 0.61% (n = 340,000). AID 504692, 2011; in the data active = activation mostly above about 9.5%, no sharp cut-off; inactive = mostly below about 7.6%;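 note: 0% = cells with vehicle only and 100% = reference agonist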
MC4R barr agon – MC4R agonists recruiting beta-arrestin, primary screen, cell-based, luminescence, agonist arm of biased-ligand search | Melanocortin receptor 4 (Homo sapiens), P32245 | U2OS MC4R beta-arrestin complementation; percent of melanotan II response, DMSO zero | activation, % at 8.9 µM | actives 0.98% (n = 360,000) | AID 540308, 2011;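 active = activation above a per-plate cutoff, the mean activation of sample wells on that plate plus 3 SD, cut at about 8% in these data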
MOR-DOR ag – agonists of OPRM1-OPRD1 heterodimerization, primary screen, cell-based, luminescence; Mu-type opioid receptor (Homo sapiens) + Delta-type opioid receptor (Homo sapiens), …; cells; activation, % at 9.3 µM; actives 0.3% (n = 340,000); AID 504326, 2011; in the data active = activation above about 18%;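 note: 0% = vehicle-treated cells and 100% = reference agonist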
Target sequence (P35372 whole entry, looked up): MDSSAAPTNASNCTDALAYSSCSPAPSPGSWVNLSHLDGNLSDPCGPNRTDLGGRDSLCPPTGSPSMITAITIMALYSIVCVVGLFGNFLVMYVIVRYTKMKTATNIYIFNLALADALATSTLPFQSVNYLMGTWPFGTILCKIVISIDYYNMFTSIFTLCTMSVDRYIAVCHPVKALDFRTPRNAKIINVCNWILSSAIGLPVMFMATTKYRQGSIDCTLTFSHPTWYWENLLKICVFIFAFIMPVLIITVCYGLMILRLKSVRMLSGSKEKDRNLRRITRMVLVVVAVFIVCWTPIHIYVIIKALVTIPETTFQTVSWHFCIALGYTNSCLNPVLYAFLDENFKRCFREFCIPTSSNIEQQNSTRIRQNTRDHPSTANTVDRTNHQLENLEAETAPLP
Target sequence (P41143 whole entry, looked up): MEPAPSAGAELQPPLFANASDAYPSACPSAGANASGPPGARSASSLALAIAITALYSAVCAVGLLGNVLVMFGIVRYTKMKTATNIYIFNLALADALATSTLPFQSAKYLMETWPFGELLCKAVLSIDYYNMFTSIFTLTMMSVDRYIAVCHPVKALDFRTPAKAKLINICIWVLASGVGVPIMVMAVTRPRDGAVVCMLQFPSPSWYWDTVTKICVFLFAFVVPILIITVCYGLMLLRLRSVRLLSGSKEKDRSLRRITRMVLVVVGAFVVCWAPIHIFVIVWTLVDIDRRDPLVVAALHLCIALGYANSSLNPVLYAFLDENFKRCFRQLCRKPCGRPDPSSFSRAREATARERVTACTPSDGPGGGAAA
MOR-DOR inv ag – inverse agonists of MOR-DOR heterodimerization, primary screen, cell-based, luminescence; Mu-type opioid receptor (Homo sapiens) + Delta-type opioid receptor (Homo sapiens), …; cell-based MOR-DOR heterodimer luminescence, inverse agonism; inhibition, % at 9.3 µM; actives 0.21% (n = 340,000); in the data active = inhibition above about 22%, passing the limit was not always enough;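 note: 0% = cells with DMSO and 100% = wells without cells with DMSO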
MC4R barr ag – MC4R beta-arrestin agonists, retest, confirmation, cell-based, luminescence, U2OS; AID 602192, 2012; U2OS MC4R beta-arrestin recruitment; scaled DMSO 0%, Melanotan II 100%; shares compounds with MC4R barr agon; actives 31% (n = 2,400); activation, % at 8.9 µM;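 active = mean activation across replicates above the hit cutoff set in the earlier primary screen, cut at about 8% in these data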
MOR DOR agonist – agonists of MOR-DOR heterodimerization, counter-screen for MC4R biased agonist project, cell-based, luminescence | shares compounds with MC4R barr agon | U2OS PathHunter beta-arrestin, beta-gal luminescence; percent of deltorphin B response, DMSO zero | activation, % at 9.2 µM | actives 5.8% (n = 2,400) | AID 602194, 2012;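 active = mean activation across replicates exceeds the hit threshold derived in the earlier primary screen, cut at about 18% in these data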;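 note: 100% = deltorphin B at 0.9 µM final and 0% = DMSO alone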
* marks the source's active call; other numbers are inactive results; / = no result given. An excerpt weighted towards active compounds, which were near 2.4% of everything screened.

SMILES	HTR5A inv ag	MC4R antag cAMP	HTR5A ag ctr	MC4R barr agon	MOR-DOR ag	MOR-DOR inv ag	MC4R barr ag	MOR DOR agonist
COc1ccc(Nc2nc(-c3ccccc3)nc3ccccc23)c(OC)c1	-10	-6	4	1	3	-15	/	/
O=C(CCN1C(=O)/C(=C/c2ccccc2F)SC1=S)NC1C=CS(=O)(=O)C1 (stereo unspecified)	11	-3	1	10*	1	-7	-1	2
O=S(=O)(NCC1CCCO1)c1ccc(S(=O)(=O)N(Cc2ccc(F)cc2)C2CCCCC2)cc1 (stereo unspecified)	-7	18	-1	10*	10	-52	2	6
CC(OC(=O)c1cc2sccc2n1C)C(=O)NCc1ccc2c(c1)OCO2 (stereo unspecified)	6	10	2	13*	3	-16	-1	2
Cc1ccc2oc(-c3ccc(NC(=O)c4ccncc4)cc3O)nc2c1	-6	-4	2	-4	-2	13	/	/
CCC(=O)NC(=S)Nc1ccc(NC(=O)COc2ccc(Cl)c(C)c2)cc1	17	12	0	19*	3	-16	3	5
C=CC[C@H](CC(=O)N(CCO)Cc1ccccc1)C(=O)N[C@H](COC(=O)[C@@H](CC=C)Cc1ccc(F)cc1)Cc1ccccc1	5	9	-6	-2	1	-7	/	/
CC(C)(C)c1ccc(-n2nc(C(N)=O)c(O)cc2=O)cc1	-6	-8	2	2	4	-22	/	/
COc1ccc(CN(C(=O)/C=C/C(=O)c2ccc(OC)cc2O)C(C(=O)NC2CCCCC2)c2ccncc2)cc1 (stereo unspecified)	12	10	2	0	-1	3	/	/
C/C(CCc1ccc2c(c1)OCO2)=N\N=C(/N)SC1CC(=O)N(c2ccccc2F)C1=O (stereo unspecified)	-6	0	0	-1	-1	6	/	/
CS(=O)(=O)c1ncc(Cl)c(C(=O)Nc2ccc(N3CCOCC3)cc2)n1	23	9	-4	-2	-3	18	/	/
CCc1ccc2c(c1)cc(CN(C(=S)Nc1ccccc1C)C1CC1)c1nnnn12	2	7	-1	12*	0	-1	4	2
COC(=O)CCCN1C(=O)NC(c2ccc(-c3ccccc3)cc2)C(C(=O)OCc2ccccc2)=C1C (stereo unspecified)	-6	6	2	12*	2	-9	12*	3
C=CCn1c(=N)c(C(=O)NCCCOC)cc2c(=O)n3cccc(C)c3nc21	-18	1	6	4	-1	4	/	/
CC(=O)c1sc(N/N=C/c2cccc([N+](=O)[O-])c2)nc1C	-15	4	-1	-2	1	-4	/	/
Cc1ccc(NC(=O)C(=O)NCCOc2ccccc2Cl)cc1	4	1	-2	12*	3	-16	9.8*	4
CSc1ccccc1OCc1cc(C(=O)NC2CCc3ccccc32)no1 (stereo unspecified)	13	-7	8	64*	10	-51	9.5*	8
N=c1n(CCN2CCCCC2)c2ccccc2n1CC(=O)c1cccc([N+](=O)[O-])c1	/	-4	/	11*	/	/	5	/
CN1CCN(C(=O)c2ccc(-c3ccc(F)c(F)c3)c3ccoc23)CC1	/	-9	/	-1	/	/	/	/
Nc1c(C(=O)Nc2cccc(F)c2)nnn1-c1ccc2c(c1)OCCO2	-17	9	7	11*	9	-48	1	6
CCOc1ccc(N)c(SSc2cc(OCC)ccc2N)c1	-31	5	9	11*	-1	4	2	8
COc1ccc(CCN(C)C(=O)CCCN2C(=O)c3cccc4cccc(c34)C2=O)cc1OC	16	15	-1	-1	2	-10	/	/
COc1ccc(C2=NN(C(=O)c3cccs3)C(c3ccccc3O)C2)cc1 (stereo unspecified)	6	-6	6	13*	2	-13	16*	5
Cc1cc(NC(=O)c2cc(-c3ccncc3)nc3c(C)cccc23)no1	8	-16	-4	-1	1	-3	/	/
CCC(=O)N(C)C[C@H]1Oc2ncc(C#Cc3ccncc3)cc2C(=O)N([C@@H](C)CO)C[C@@H]1C	/	2	/	0	/	/	/	/
SMILES	HTR5A inv ag	MC4R antag cAMP	HTR5A ag ctr	MC4R barr agon	MOR-DOR ag	MOR-DOR inv ag	MC4R barr ag	MOR DOR agonist
COc1ccccc1NC(=O)C(C)NC(c1ccccc1)c1ccccc1 (stereo unspecified)	-6	5	2	-5	-3	17	/	/
Cc1[nH]c2ccccc2c1C(=O)CSc1ccc(Cl)cc1	-2	-11	-1	12*	4	-20	3	6
CCn1nc(NC(=O)c2ccncc2)c2cc3cccc(C)c3nc21	-12	11	5	0	2	-13	/	/
COc1cc(OC)cc(C(=O)NC(=S)Nc2ccc(NC(=O)c3ccco3)cc2)c1	-28	1	2	12*	7	-34	3	5
O=C(Nc1nnc(SCc2ccc(F)cc2)s1)c1ccc2ncsc2c1	17	4	2	17*	0	-3	-1	3
CCc1ccc(NC(=O)C(=O)NCCOc2ccccc2Cl)cc1	13	-4	-4	21*	0	2	6	3
Cc1cccc(CS(=O)(=O)c2ncc(Cl)c(C(=O)Nc3c(C)cccc3C)n2)c1	15	27	-4	-6	-4	20	/	/
CC[C@@H](C)[C@H](CN[C@H](CNC)C(C)C)NC[C@@H](C)c1ccc(CC(C)C)cc1	-31	-1	5	45*	13	-68	16*	8
Cc1cccc(Cn2cc3c(=O)n(Cc4cccc(F)c4)nc-3c3ccccc32)c1	-5	24	1	17*	0	1	-2	10
COc1cc(/C=C/C(=O)OCC(=O)Nc2cc(C(F)(F)F)ccc2N2CCOCC2)ccc1O	-36	3	10	24*	17	-92	5	15
O=C(CSc1ccccc1F)NC(=O)c1ccc(Cl)cc1	-19	4	5	10*	2	-8	5	2
CCOc1ccc(C(=O)OCC(=O)Nc2ccc(SC(F)F)cc2)cc1OCC	-30	2	9	19*	8	-45	3	5
COc1ccc(Nc2nc(-c3ccncc3)nc3ccccc23)cc1	-19	19	5	19*	6	-28	2	9

Screening data (PubChem BioAssay)
